This is a sample that favours compounds with a hit; in the whole collection about 1.8% have one here.
Runt-CBFb FRET = Runt domain-CBFb interaction inhibition | Q01196+Q13951 | Cerulean-Runt/Venus-CBFb FRET ratio 530/480, 1 h | inhibition, % at 20 µM | 220,000 tested, 0.46% active | AID 1496;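 active means inhibition over about 50% at 20 µM in the single-dose screen, limit read from the data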;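 further: 0% = DMSO wells and 100% = excess unlabeled CBFb competitor control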
Target sequence (Q01196 whole entry, looked up, the tested form may be a part): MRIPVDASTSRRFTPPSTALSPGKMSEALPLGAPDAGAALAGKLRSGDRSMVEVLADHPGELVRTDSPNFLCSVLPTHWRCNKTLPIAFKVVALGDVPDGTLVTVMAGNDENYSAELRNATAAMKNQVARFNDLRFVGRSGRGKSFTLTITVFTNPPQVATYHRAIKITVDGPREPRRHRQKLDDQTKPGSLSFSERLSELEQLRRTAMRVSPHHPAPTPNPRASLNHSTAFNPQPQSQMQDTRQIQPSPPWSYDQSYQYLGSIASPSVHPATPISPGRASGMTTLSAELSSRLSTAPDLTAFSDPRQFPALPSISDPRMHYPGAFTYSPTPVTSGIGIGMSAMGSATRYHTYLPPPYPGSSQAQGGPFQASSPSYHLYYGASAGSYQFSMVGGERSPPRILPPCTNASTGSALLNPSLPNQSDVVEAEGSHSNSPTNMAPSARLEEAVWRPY
Target sequence (Q13951 whole entry, looked up, the tested form may be a part): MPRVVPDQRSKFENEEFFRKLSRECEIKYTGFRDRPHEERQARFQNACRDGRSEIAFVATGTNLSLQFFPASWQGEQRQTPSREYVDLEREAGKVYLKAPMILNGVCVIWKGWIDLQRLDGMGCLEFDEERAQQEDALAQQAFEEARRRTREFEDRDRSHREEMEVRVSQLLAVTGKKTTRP
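Assay system: Cerulean-Runt domain / Medium: Tris 50 mM pH 7.5, KCl, K2SO4, 0.01% BSA / Timing: protein complex preformed 1 h, compound exposure 1 h, room temperature, dark / Measured by: FRET, excitation 422 nm, emission at 530 and 480 nm / Evaluation: loss of energy transfer signal / Control set: 5 µM unlabeled CBFb as full-inhibition high control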
Runt-SMMHC FRET = Runt domain-CBFb-SMMHC interaction inhibition; Q01196+Q13951; Cerulean-Runt/Venus-CBFb-SMMHC FRET ratio 530/480, 1 h; inhibition, % at 20 µM; 220,000 tested, 0.74% active; AID 1434;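 active means mean inhibition across duplicate retests at 20 µM reaching about 50%, limit read from the data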;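 further: 0% = DMSO wells and 100% = wells with excess untagged CBFb-SMMHC; inhibitors lower the FRET ratio by blocking Runt binding to CBFb-SMMHC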
RanGTP-Imp inh = disruptors of Ran-importin-beta complex formation – biochemical, FRET, CFP-Ran, YFP-importin-beta, homogeneous, primary screen; 300,000 tested, 1.1% active; cell-free CFP-Ran/YFP-importin-beta FRET ratio; inhibition, % (concentration not given with the values); AID 2216;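 active means more than half of the replicate wells show a fall in the fluorescence ratio signal beyond about 16%, limit read from the data, passing the limit was not always enough; inconclusive means exactly half of the replicate wells pass the set limit; inactive means fewer than half of replicates pass the limit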;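 further: 0% = DMSO wells and 100% = Ran loaded with GDP instead of GTP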
Hck-Nef inh = blocks Nef-activated human Hck kinase; P08631; Recombinant Hck-YEEI plus Nef, Z-Lyte FRET kinase assay; inhibition, % at 20 µM; 220,000 tested, 0.68% active; AID 463187;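 active means Hck-Nef kinase inhibition above about 50%, limit read from the data; inactive means inhibition below that limit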;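 further: 0% = DMSO with Hck plus Nef and 100% = Hck alone without Nef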
YIC FRET counter = counter-screen: alters YIC FRET probe signal. shares compounds with RanGTP-Imp inh. Purified YIC probe, intramolecular FRET ratio YFP/CFP. IC50, µM. 1,000 tested, 40% active;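 active means fitted half-maximal inhibitory concentration no more than tenfold above the top dose tested; inconclusive means flat fit with 30 to 70% activity, or poor fit; inactive means half-maximal concentration beyond tenfold above the top dose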
Starred values were filed as active, the others as inactive; ? = inconclusive; . = no result shown; ! = not active in a repeat.

SMILES	Runt-CBFb FRET	Runt-SMMHC FRET	RanGTP-Imp inh	Hck-Nef inh	YIC FRET counter
COCCNC(=S)Nc1ccccc1Cc1ccccc1	1	-1	4	-4	.
C=CCc1cccc(/C=N/NC(=O)c2ccccc2Br)c1O	0	-2	-1	-6	.
COc1ccc(NC(=O)c2ccc3snnc3c2)cc1	2	-6	96*	9	>50
Cc1cc(C(=O)Nc2ccon2)ccc1[N+](=O)[O-]	.	.	-6	.	.
O=C(COC(=O)c1cccc(NS(=O)(=O)c2ccc(F)c(F)c2)c1)NC(=O)NC1CCCC1	-2	3	2	2	.
CCn1c(C(C)NC(=O)c2cccs2)n[nH]c1=S (stereo unspecified)	2	-4	-3	2	.
COc1cc2cc(C(N)=O)c(N)nc2cc1OC	101*	79*	49*	2	10*
COC(=O)C1=CN(Cc2ccc(OC)c(OC)c2)C=C(C(=O)OC)C1c1ccccc1F	.	.	28*	.	11*
Oc1ccc(/C=N/Nc2cc(N3CCOCC3)nc(N3CCOCC3)n2)cc1	.	.	22*	1	>50
COc1ccc(N(CC(=O)Nc2ccccc2C(=O)N2CCCC2)S(C)(=O)=O)cc1	.	.	0	.	.
CCOC(=O)/C(C#N)=C/c1c(Oc2cccc(C)c2)nc2c(C)cccn2c1=O	-5	63	-6	4	.
COc1cc(C(=O)NCCNc2nc3cc(C)ccc3cc2C#N)cc(OC)c1OC	.	.	17*	.	30*
CC(C(=O)O)n1nc(-c2ccccc2)c2ccccc21 (stereo unspecified)	.	.	0	.	.
CCCOc1ccc(-c2c(C(=O)N/N=C(\C)COc3ccccc3)nnn2-c2nonc2N)cc1	.	.	7	.	.
N#Cc1ccsc1NC(=O)COC(=O)c1cc2ccccc2cc1O	-2	-9	-1	-2	.
Cc1ccc(CC(=O)Nc2nccs2)cc1C	.	.	6	.	.
Nc1ccc(C(=O)NC23CC4CC(CC(C4)C2)C3)cc1	.	.	0	.	.
CCOc1ccc(OCc2ccc(C(=O)N(CC)CC)cc2)cc1	-3	-3	21*	0	>50
COc1ccc(CO[C@@H]2O[C@H](CO)[C@@H](O)[C@H](O)[C@H]2NC(C)=O)cc1OC	.	.	-2	.	.
CCC(Oc1ccccc1)C(=O)OCC(=O)N(CC)c1c(N)n(Cc2ccccc2)c(=O)[nH]c1=O (stereo unspecified)	.	.	-2	.	.
COc1ccc(Nc2ccc([N+](=O)[O-])cn2)cc1	.	.	-4	.	.
COc1cc(CN2CCN(Cc3c[nH]c4ccccc34)CC2CCO)cc(OC)c1 (stereo unspecified)	.	.	21*	.	>50
COc1ccc(N(CC(=O)NCc2ccco2)C(=O)CCC(=O)Nc2nccs2)cc1	.	.	-1	.	.
Cc1[nH]nc2c1C(c1ccoc1)C(C#N)=C(N)O2 (stereo unspecified)	.	.	21*	2	>50
Cc1cc(=O)n2[nH]c(C)c(-c3ccccc3)c2n1	0	4	-3	-2	.
SMILES	Runt-CBFb FRET	Runt-SMMHC FRET	RanGTP-Imp inh	Hck-Nef inh	YIC FRET counter
Cc1cc[n+]2cc(-c3cccc([N+](=O)[O-])c3)c(-c3cccc([N+](=O)[O-])c3)cc2c1	0	6	3	3	.
COc1ccc(NC(=O)/C(C#N)=C\c2ccc(N3CCOCC3)o2)cc1	-17	-90	18*	2	47*
CC(C)NC(=O)c1cc2c(=O)n3ccccc3nc2s1	.	.	0	.	.
COc1ccc(NS(=O)(=O)c2cc(NC(=O)c3cccs3)ccc2N2CCOCC2)cc1	0	-4	16*	11	>50
CCOc1ccc(/C=C2\SC(=S)N(C(C(=O)O)c3ccccc3)C2=O)cc1OC (stereo unspecified)	-39	-104	-23	28	.
CCOc1ccc(N2C(=O)C3C4C=CC(CC4)C3C2=O)c([N+](=O)[O-])c1 (stereo unspecified)	1	1	20*	2	>50
CC1(C)CC(=O)C/C(=N\NC(=O)C2CC23CCC3)C1 (stereo unspecified)	2	1	18*	1	>50
CC(C)Sc1nc(N2CCOCC2)c2c(c1C#N)CC(C)(C)N(C)C2	36	79*	27*	2	39*
Cn1c(=O)c([N+](=O)[O-])c(NCC2CCCO2)c2ccccc21 (stereo unspecified)	-1	1	0	3	.
Cc1ccccc1/C=N/Nc1ccnc2cc(Cl)ccc12	-23	-34	23*	8	>50
Cc1c(O)c(CN2CCCCC2)cc2c3c(c(=O)oc12)CCC3	90*	58*	37*	9	14*
COc1ccc(-c2c(C)c3ccc(O)cc3oc2=O)cc1OC	.	.	20*	.	34*
COc1cc(OC)cc(C(=O)NCCNc2nc3cc(C)cc(C)c3cc2C#N)c1	.	.	18*	.	21*
CSCC[C@H](NC(=O)C1CCN(S(=O)(=O)c2ccc(C)cc2)CC1)C(=O)NC1CCS(=O)(=O)C1 (stereo partly specified)	-2	2	-3	-2	.
Cc1ccc2cc(C#N)c(N3CCCC3)nc2c1C	18	53*	26*	18	5.3*
CCCNC(=O)c1ccc2c(=O)n3c(-c4ccc(C)cc4)csc3nc2c1	4	1	0	17	.
Cc1cc(C)nc(NC(=NCCc2c[nH]c3ccccc23)NC(=O)C(C)(C)C)n1	3	-12	1	15	.
O=C(Nc1nnc(-c2ccccc2)o1)c1nc2ccccc2s1	-5	2	2	30	.
COc1cccc(C(=O)/C=C/Nc2cc(C)ccc2O)c1	-6	-32	30*	1	>50
CC(=O)OCC1=C(C(=O)O)N2C(=O)C(NC(=O)c3ccc(F)cc3)C2SC1 (stereo unspecified)	2	2	0	18	.
O=C(Cc1ccc(F)cc1)Nc1c(C(=O)N2CCN(c3ncccn3)CC2)oc2ccccc12	.	.	0	.	.
COC(=O)c1cc(C(=O)OC)[nH]n1	2	-3	20*	15	>50
CC1CC1c1ccc(/C=C(\C#N)C(=O)Nc2ccc(Cl)cc2)o1 (stereo unspecified)	0	2	16*	2	>50
Nc1c(C(=O)Nc2ccccc2)c2nc3ccccc3nc2n1CCCN1CCOCC1	10	11	28*	29	30*
N#Cc1cc2cc3c(cc2nc1N1CCOCC1)OCO3	97*	109*	39*	10	9*
SMILES	Runt-CBFb FRET	Runt-SMMHC FRET	RanGTP-Imp inh	Hck-Nef inh	YIC FRET counter
Cc1cc(C)c2cc(C#N)c(NCCOC(=O)c3ccccc3C)nc2c1	3	8	8	10	.
COc1ccc(CNC(=O)N[C@@H](CC(C)C)C(=O)O)cc1OC	1	0	-3	18	.
CCOc1cccc(CNCCSc2nnnn2C)c1	1	-6	-2	12	.
Cc1cc(C(=O)CN2CCCC(C)C2)c(C)n1-c1ccc(F)cc1 (stereo unspecified)	1	-1	-2	2	.
O=c1[nH]c2c(s1)C(c1ccco1)C1C3CCC(C3)C1S2 (stereo unspecified)	8	4	24*	-19	>50
COc1ccc(N2CC(C(=O)OCC(=O)Nc3cccc(C)c3C)CC2=O)cc1 (stereo unspecified)	.	.	0	.	.
O=C(COC(=O)CNS(=O)(=O)c1ccc(Br)cc1Cl)NCCc1ccccc1	.	.	5	.	.
CCOC(=O)N1CCN(c2cc(=O)n(C3CCCCC3)c(=O)[nH]2)CC1	5	-1	19*	6	>50
